{"source": "paper PMC11455733", "about": "(Drugs in R&D, 2024)", "key": {"[1]": {"test": "Solubility in water or saline", "format": "physicochemical"}, "[2]": {"test_system": "IL-1β, IL-6, and TNFα in total lung homogenates", "test": "10-day daily IP administration, lung cytokines by ELISA", "format": "in vivo, C57BL/6 mice", "settings": "20.0 mg/kg IP daily for 10 days, day 11, vs vehicle", "how_it_was_run": "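On day 11, IL-1β, IL-6 and TNFα were measured by mouse ELISA kits in total lung homogenates. Mice were C57BL/6 of both sexes (7–12 weeks; n = 8 per group), given daily IP vehicle (DMSO/0.5% Methocel in 0.9% NaCl, 10%/90% vol/vol) or test compound for 10 days. Analysis was ANOVA followed by unpaired t test.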"}, "[3]": {"test": "10-day daily IP administration, complete blood count", "format": "in vivo, C57BL/6 mice", "settings": "20.0 mg/kg IP daily for 10 days, day 11, vs vehicle", "how_it_was_run": "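Blood was collected postmortem on day 11 and run on a veterinary haematology analyser for complete blood count. Mice were male and female C57BL/6 (7–12 weeks; n = 8 per group), dosed IP daily for 10 days with vehicle (DMSO/0.5% Methocel in saline, 10%/90% vol/vol) or test compound. Analysis was ANOVA, then unpaired Student t test.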"}, "[4]": {"test_system": "lung, liver, and kidney", "test": "10-day daily IP administration, H&E histology scoring", "format": "in vivo, C57BL/6 mice", "settings": "20.0 mg/kg IP daily for 10 days, all parameters", "how_it_was_run": "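Male and female C57BL/6 mice (7–12 weeks; n = 8 per group, equal sexes) got IP vehicle (DMSO then 0.5% Methocel in 0.9% NaCl, 10%/90% vol/vol) or test compound daily from day 0 for 10 days. On day 11, organs were fixed in 10% neutral formalin and paraffin-embedded. 5 μm H&E sections were graded blindly by a pathologist over the whole section area.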"}, "[5]": {"test": "10-day daily IP administration, body weight", "format": "in vivo, C57BL/6 mice", "how_it_was_run": "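Body weights were recorded daily and again on day 11, before euthanasia. Mice were C57BL/6 of both sexes (7–12 weeks; n = 8 per group, equal males and females), with sex data combined. Dosing was IP once daily for 10 days with vehicle (DMSO diluted 10%/90% vol/vol in 0.5% Methocel/0.9% NaCl) or test compound. Groups were compared by ANOVA followed by unpaired t test.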"}, "[6]": {"test_system": "EphB2", "settings": "cited from earlier work"}, "[7]": {"test": "10-day daily IP administration, serum chemistry", "format": "in vivo, C57BL/6 mice", "settings": "20.0 mg/kg IP daily for 10 days, day 11, vs vehicle", "how_it_was_run": "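Serum was prepared from postmortem blood on day 11 and analysed on a chemistry analyser per the manufacturer's instructions. Mice were C57BL/6 of both sexes (7–12 weeks; n = 8 per group), dosed IP daily for 10 days with vehicle (DMSO/0.5% Methocel in 0.9% NaCl, 10%/90% vol/vol) or test compound. Analysis was ANOVA, then unpaired t test.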"}, "[8]": {"test_system": "Col1a1 and Fn mRNA in total lung RNA", "test": "10-day daily IP administration, lung extracellular matrix mRNA by qPCR", "format": "in vivo, C57BL/6 mice", "settings": "20.0 mg/kg IP daily for 10 days, day 11, vs vehicle", "how_it_was_run": "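Lung tissue was taken on day 11, after 10 days of daily IP vehicle (DMSO/0.5% Methocel-saline) or test compound in male and female C57BL/6 mice (n = 8 per group). Tissue was lysed and RNA purified with genomic DNA removal. cDNA was made with oligo(dT) plus random hexamers, then SYBR green real-time PCR was run. Col1a1 and Fn were expressed as ratios to B2M.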"}, "[9]": {"settings": "within normal published parameters"}}, "data": [{"smiles": "CCN1CCN(Cc2ccc(NC(=O)c3ccc(C)c(NC(=O)c4cncc(-c5cccs5)c4)c3)cc2C(F)(F)F)CC1", "note": "[ALW-II-41-27]", "values": [{"measurement": "solubility in water or saline", "setting": "[1]", "result": "lack of solubility"}, {"measurement": "IL-1β in whole-lung lysates", "setting": "[2]", "result": "No significant alterations"}, {"measurement": "IL-6 in whole-lung lysates", "setting": "[2]", "result": "No significant alterations"}, {"measurement": "TNF-α in whole-lung lysates", "setting": "[2]", "result": "No significant alterations"}, {"measurement": "CBC parameters other than NEU and RBC", "setting": "[3]", "result": "no significant differences"}, {"measurement": "neutrophil (NEU) count", "setting": "[3]; [9]", "result": "significantly higher"}, {"measurement": "red blood cell (RBC) count", "setting": "[3]; [9]", "result": "significantly higher"}, {"measurement": "histology score (0 normal to 4+), lung, liver, and kidney", "setting": "[4]", "result": 0}, {"measurement": "daily and ending weight loss", "setting": "[5]; 20.0 mg/kg IP daily for 10 days, vs vehicle", "result": "no significant changes"}, {"measurement": "tolerability", "setting": "[5]; 20.0 mg/kg IP once a day in mice", "result": "well tolerated"}, {"measurement": "inhibition of the Ephrin receptor EphB2", "setting": "[6]", "result": "shown to inhibit"}, {"measurement": "serum chemistry parameters other than creatinine", "setting": "[7]", "result": "no significant changes"}, {"measurement": "Col1a1 mRNA expression (ratio to B2M) in lung", "setting": "[8]", "result": "no significant differences"}, {"measurement": "Fn mRNA expression (ratio to B2M) in lung", "setting": "[8]", "result": "no significant differences"}]}]}
